The structures appear in SMILES notation.

Assay [1] deals with Stromelysin-1 (Homo sapiens, UniProt P08254). The experiment in a line: Inhibitory activity against matrix metalloprotease-3 (MMP-3)(stromelysin-1). The method, boiled down: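 Recombinant human MMP-3 activated with 1 mM p-aminophenylmercuric acetate, 1 h, 37 °C. Compound in 50 mM Tris, 150 mM NaCl, 10 mM CaCl2, 0.05% Brij-35, pH 7.5, preincubated with enzyme 10 min at 37 °C. Fluorescence-quenched peptide substrate added, 2 h at 37 °C; Ex/Em 320/405 nm. Ki from percent inhibition and substrate Km.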

Assay [2] has as its target T1, Disintegrin and metalloproteinase domain-containing protein 9 (Homo sapiens, UniProt Q13443).
T1 sequence (Q13443 whole entry): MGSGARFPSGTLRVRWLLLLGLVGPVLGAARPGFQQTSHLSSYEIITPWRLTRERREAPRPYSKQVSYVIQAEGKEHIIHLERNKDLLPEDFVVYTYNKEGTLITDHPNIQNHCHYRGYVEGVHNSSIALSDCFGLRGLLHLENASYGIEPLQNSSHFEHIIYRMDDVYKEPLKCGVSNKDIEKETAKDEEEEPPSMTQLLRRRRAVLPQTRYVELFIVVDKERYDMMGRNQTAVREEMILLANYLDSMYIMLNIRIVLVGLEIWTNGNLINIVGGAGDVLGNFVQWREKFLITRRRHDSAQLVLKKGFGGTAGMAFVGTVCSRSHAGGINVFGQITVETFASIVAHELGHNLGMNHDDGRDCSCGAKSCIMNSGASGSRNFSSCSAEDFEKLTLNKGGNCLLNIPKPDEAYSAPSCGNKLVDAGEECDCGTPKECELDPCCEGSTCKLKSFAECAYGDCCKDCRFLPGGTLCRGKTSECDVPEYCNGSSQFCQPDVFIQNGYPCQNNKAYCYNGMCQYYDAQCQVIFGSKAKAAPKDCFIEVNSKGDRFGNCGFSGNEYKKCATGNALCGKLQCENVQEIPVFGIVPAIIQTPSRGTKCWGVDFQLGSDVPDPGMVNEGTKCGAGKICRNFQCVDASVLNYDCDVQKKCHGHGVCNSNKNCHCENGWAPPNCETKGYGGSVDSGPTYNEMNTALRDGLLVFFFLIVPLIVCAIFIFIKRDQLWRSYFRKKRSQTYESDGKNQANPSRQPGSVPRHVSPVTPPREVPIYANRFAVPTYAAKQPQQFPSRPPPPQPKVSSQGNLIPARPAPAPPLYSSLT
The experiment in a line: Inhibition of the heparin binding epidermal growth factor (HB-EGF) release from fibrosarcoma HT1080 transfectants expressing […] (AP) tagged HB-EGF stimulated by 12-O-tetradecanoylphorbol 13-acetate(TPA). The method, boiled down:
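HT-1080 transfectants in MEM/10% FCS seeded at 2 × 10⁵ cells/well, grown 24 h, PBS-washed, preincubated 30 min with compound in MEM containing 1% DMSO. Stimulated with TPA (60 nM) for 60 min. Supernatant heated 10 min at 65 °C to kill endogenous phosphatases, then incubated 2 h with p-nitrophenyl phosphate (1 mg/mL) in 1 M diethanolamine, pH 9.8; A405. IC50 from a concentration series.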

The target in assay [3] is T2, Interstitial collagenase (Homo sapiens, UniProt P03956).
T2 sequence (P03956 whole entry): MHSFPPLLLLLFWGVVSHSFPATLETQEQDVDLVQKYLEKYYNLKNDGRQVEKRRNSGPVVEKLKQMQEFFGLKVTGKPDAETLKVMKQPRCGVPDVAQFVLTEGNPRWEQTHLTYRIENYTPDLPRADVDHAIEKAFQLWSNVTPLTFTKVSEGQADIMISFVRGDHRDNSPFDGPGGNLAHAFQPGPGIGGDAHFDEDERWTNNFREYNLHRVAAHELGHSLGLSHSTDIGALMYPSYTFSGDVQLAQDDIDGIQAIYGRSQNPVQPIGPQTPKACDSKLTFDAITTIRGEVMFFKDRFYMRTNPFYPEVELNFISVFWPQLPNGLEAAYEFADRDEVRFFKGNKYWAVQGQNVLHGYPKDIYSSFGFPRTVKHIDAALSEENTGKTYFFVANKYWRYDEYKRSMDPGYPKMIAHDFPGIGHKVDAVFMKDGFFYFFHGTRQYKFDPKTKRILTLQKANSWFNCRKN
The experiment in a line: Inhibitory activity against matrix metalloprotease-1 (MMP-1)(recombinant human collagenase-1).

The target in assay [4] is Matrix metalloproteinase-9 (Homo sapiens, UniProt P14780). The experiment in a line: Inhibitory activity against matrix metalloprotease-9 (MMP-9)(gelatinase-B).
Assay [5] concerns the target Disintegrin and metalloproteinase domain-containing protein 17 (Homo sapiens, UniProt P78536). The experiment in a line: Inhibitory activity against tumor necrosis factor alpha converting enzyme (TACE) from human acute monocytic leukemia cell line.

Sequence of Stromelysin-1 (P08254 whole entry): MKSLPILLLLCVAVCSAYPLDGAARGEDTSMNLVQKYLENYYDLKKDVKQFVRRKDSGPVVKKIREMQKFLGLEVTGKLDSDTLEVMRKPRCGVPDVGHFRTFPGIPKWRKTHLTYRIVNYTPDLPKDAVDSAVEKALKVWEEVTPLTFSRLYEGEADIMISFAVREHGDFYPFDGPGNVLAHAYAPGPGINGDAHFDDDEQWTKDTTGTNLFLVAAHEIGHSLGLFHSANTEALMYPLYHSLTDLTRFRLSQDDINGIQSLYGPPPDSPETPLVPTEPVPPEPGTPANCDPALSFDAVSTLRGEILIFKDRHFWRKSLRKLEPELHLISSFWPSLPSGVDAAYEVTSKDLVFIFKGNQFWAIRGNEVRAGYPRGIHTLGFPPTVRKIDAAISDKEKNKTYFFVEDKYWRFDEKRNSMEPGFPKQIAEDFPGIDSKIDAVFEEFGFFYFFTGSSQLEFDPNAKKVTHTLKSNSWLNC
Sequence of Matrix metalloproteinase-9 (P14780 whole entry, the tested form may be a part): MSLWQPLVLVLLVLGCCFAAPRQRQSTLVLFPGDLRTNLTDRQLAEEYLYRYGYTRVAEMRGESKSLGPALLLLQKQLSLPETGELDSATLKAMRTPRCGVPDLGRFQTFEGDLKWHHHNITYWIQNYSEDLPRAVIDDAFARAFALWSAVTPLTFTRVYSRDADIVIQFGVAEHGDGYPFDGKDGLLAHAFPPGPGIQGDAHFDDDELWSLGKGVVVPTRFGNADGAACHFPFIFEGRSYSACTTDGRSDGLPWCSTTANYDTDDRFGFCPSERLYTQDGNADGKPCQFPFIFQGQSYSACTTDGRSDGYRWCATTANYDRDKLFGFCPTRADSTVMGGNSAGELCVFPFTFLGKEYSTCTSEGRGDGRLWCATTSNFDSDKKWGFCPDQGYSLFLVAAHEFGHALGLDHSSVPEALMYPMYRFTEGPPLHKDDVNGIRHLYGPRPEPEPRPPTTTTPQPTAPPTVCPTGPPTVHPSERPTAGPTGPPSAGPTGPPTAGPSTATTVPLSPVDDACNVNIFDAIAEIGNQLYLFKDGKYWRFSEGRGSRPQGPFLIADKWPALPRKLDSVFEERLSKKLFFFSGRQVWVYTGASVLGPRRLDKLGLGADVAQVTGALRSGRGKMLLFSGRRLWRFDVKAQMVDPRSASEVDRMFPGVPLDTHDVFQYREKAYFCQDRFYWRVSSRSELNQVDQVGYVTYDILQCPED
Sequence of Disintegrin and metalloproteinase domain-containing protein 17 (P78536 whole entry, the tested form may be a part): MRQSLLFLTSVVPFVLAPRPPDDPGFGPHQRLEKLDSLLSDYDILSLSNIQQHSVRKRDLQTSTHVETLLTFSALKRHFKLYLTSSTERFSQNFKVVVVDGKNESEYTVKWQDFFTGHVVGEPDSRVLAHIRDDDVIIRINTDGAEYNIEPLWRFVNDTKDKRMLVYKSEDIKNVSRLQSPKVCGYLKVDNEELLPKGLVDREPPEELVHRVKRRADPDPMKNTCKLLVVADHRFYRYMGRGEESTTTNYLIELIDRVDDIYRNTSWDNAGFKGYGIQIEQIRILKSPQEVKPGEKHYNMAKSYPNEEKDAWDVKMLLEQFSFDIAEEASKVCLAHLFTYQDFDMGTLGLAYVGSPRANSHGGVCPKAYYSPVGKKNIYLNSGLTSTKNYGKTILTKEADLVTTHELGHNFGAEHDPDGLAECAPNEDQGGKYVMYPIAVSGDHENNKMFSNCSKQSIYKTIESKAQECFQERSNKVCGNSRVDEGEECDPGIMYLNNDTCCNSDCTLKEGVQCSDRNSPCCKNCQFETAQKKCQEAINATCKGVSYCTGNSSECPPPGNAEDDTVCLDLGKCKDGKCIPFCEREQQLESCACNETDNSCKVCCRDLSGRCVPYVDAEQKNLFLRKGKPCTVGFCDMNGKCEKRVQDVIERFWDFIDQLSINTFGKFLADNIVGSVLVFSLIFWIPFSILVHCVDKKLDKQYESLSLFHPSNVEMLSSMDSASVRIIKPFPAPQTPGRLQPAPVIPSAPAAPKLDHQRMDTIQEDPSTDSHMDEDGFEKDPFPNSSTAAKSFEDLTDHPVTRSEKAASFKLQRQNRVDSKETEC

`COc1ccc(P(=O)(OC)N2Cc3ccccc3CC2C(=O)NO)cc1` (configuration not stated): the Ki is 2.95 nM in assay [1], 3.64 nM in assay [3], 2.03 nM in assay [4] and 8.92 nM in assay [5]. The IC50 in assay [2] stood at 70 nM.

With `CCCCCCOP(=O)(c1ccc(OC)cc1)N1Cc2ccccc2CC1C(=O)NO` (configuration not stated), the Ki in assay [1] was found to be 5.19 nM; in assay [3] it was 10.9 nM; in assay [4], 6.57 nM; in assay [5] it was 32.7 nM. The molecule further displayed a half-inhibitory concentration (IC50) in assay [2] of 1600 nM.

For the molecule `CCN(CC)CCOP(=O)(c1ccc(OC)cc1)N1Cc2ccccc2CC1C(=O)NO` (configuration not stated), the Ki in assay [1] came out at 82.4 nM; in assay [3] it was 10.7 nM; in assay [4] it was 16.7 nM; in assay [5] it was 33.2 nM. Moreover, the IC50 in assay [2] was 1140 nM.

As to `CCOP(=O)(c1ccc(OC)cc1)N1CCCC1C(=O)NO` (configuration not stated), the Ki was 527 nM in assay [1], > 850 nM in assay [3], 316 nM in assay [4] and > 780 nM in assay [5]. Further, the concentration for half-maximal inhibition (IC50) in assay [2] was > 10000 nM.

With `CCOP(=O)(c1cccc(F)c1)N1Cc2ccccc2CC1C(=O)NO` (configuration not stated), the inhibitory constant (Ki) in assay [1] was determined as 51.4 nM; in assay [3] it was 27.1 nM; in assay [4] it was 80.1 nM; in assay [5], 22.8 nM. The molecule also registered an IC50 in assay [2] of 830 nM.

As to `CCOP(=O)(c1ccccc1)N1Cc2ccccc2CC1C(=O)NO` (configuration not stated), the Ki is 34.9 nM in assay [1], 11.4 nM in assay [3], 42.7 nM in assay [4] and 11.2 nM in assay [5]. The same molecule registered an IC50 in assay [2] of 370 nM.

As for `CCOP(=O)(/C=C/c1ccccc1)N1Cc2ccccc2CC1C(=O)NO` (configuration not stated), the inhibition constant Ki in assay [1] is 29.7 nM; in assay [3], 160 nM; in assay [4], 88.8 nM; in assay [5], 37.4 nM. The half-inhibitory concentration (IC50) in assay [2] is 910 nM.

`CCOP(=O)(c1ccc(F)cc1)N1Cc2ccccc2CC1C(=O)NO` (configuration not stated): the results for the Ki in assay [1], in assay [3] and in assay [4] were 64.4 nM, 0.97 nM and 51.9 nM, respectively. For the same molecule, the IC50 in assay [2] was 300 nM.

For `CCOP(=O)(c1ccc(C)cc1)N1Cc2ccccc2CC1C(=O)NO` (configuration not stated), the Ki in assay [1] was 72.9 nM; in assay [3], 4.9 nM; in assay [4], 41.8 nM; in assay [5], 500 nM. Also, the IC50 in assay [2] came to 1890 nM.

Regarding `COc1ccc(P(=O)(OCCc2ccccn2)N2Cc3ccccc3CC2C(=O)NO)cc1` (configuration not stated), the Ki in assay [1] amounted to 6.41 nM; in assay [3], 3.14 nM; in assay [4], 3.42 nM; in assay [5], 120 nM. In assay [2], this molecule gave an IC50 of 180 nM.

For the molecule `CCOP(=O)(c1ccc(OC)cc1)N1CCN(C(=O)OCc2ccccc2)CC1C(=O)NO` (configuration not stated), the Ki amounted to 14.9 nM in assay [1], 20.1 nM in assay [3], 5.2 nM in assay [4] and 7.99 nM in assay [5]. In assay [2], this molecule had an IC50 of 430 nM.

Take `CCOP(=O)(c1ccc(OC)cc1)N1Cc2ccsc2CC1C(=O)NO` (configuration not stated): the Ki came to 5.2 nM in assay [1], 4.1 nM in assay [3], 3.8 nM in assay [4] and 6.45 nM in assay [5]. Further, the IC50 in assay [2] was 520 nM.

As for `CCOP(=O)(c1ccccc1F)N1Cc2ccccc2CC1C(=O)NO` (configuration not stated), the inhibition constant (Ki) in assay [1] was 47.8 nM; in assay [3], 24 nM; in assay [4], 32.1 nM; in assay [5], 73.6 nM. This molecule showed an IC50 in assay [2] of 1060 nM.

In the case of `CCOP(=O)(c1ccc(Oc2ccncc2)cc1)N1Cc2ccccc2CC1C(=O)NO` (configuration not stated), the inhibitory constant (Ki) in assay [1] stood at 4.85 nM; in assay [3], 39.8 nM; in assay [4], 0.6 nM; in assay [5] it was 13.8 nM. Besides, the IC50 in assay [2] was found to be 660 nM.

In the case of `COc1ccc(P(=O)(OC(C)C)N2Cc3ccccc3CC2C(=O)NO)cc1` (configuration not stated), the Ki amounted to 24.4 nM in assay [1], 17.8 nM in assay [3] and 23.2 nM in assay [4]. The IC50 in assay [2] is 2240 nM.

Consider `COc1ccc(P(=O)(OCCc2ccc(-c3ccccc3)cc2)N2Cc3ccccc3CC2C(=O)NO)cc1` (configuration not stated), for which the Ki in assay [1] came out at 12.8 nM; in assay [3], 7.33 nM; in assay [4] it was 6.47 nM; in assay [5] it was 90.2 nM. The concentration for half-maximal inhibition (IC50) in assay [2] was 3560 nM.

Turning to `COc1ccc(P(=O)(OCC2CCCCC2)N2Cc3ccccc3CC2C(=O)NO)cc1` (configuration not stated), the Ki was found to be 2.43 nM in assay [1], 6.67 nM in assay [3], 4.56 nM in assay [4] and 15.5 nM in assay [5]. The molecule further displayed an IC50 in assay [2] of 1340 nM.

Consider `CCO[P@](=O)(c1ccc(OC)cc1)N1Cc2ccccc2C[C@H]1C(=O)NO`, for which the Ki was > 650 nM in assay [1], > 850 nM in assay [3], > 800 nM in assay [4] and > 780 nM in assay [5]. In addition, the IC50 in assay [2] is > 10000 nM.

Consider `COc1ccc(P(=O)(OCCc2ccccc2)N2Cc3ccccc3CC2C(=O)NO)cc1` (configuration not stated), for which the inhibition constant Ki in assay [1] worked out at 8.15 nM; in assay [3] it was 4.43 nM; in assay [4], 5.22 nM; in assay [5] it was 42.2 nM. In addition, the half-inhibitory concentration (IC50) in assay [2] came to 3110 nM.

For the molecule `CCOP(=O)(CCc1ccccc1)N1Cc2ccccc2CC1C(=O)NO` (configuration not stated), the Ki in assay [1] came out at 11.6 nM; in assay [3], 20.8 nM; in assay [4], 38.3 nM; in assay [5], 14.2 nM. The same molecule came in with an IC50 in assay [2] of 700 nM.

On to `CCOP(=O)(c1ccc(Oc2ccccc2)cc1)N1Cc2ccccc2CC1C(=O)NO` (configuration not stated), for which the Ki came out at 0.53 nM in assay [1], 1.81 nM in assay [3], 0.08 nM in assay [4] and 7.89 nM in assay [5]. This molecule gave an IC50 in assay [2] of 260 nM.

As to `CCO[P@@](=O)(c1ccc(OC)cc1)N1Cc2ccccc2CC1C(=O)NO` (some centres not stated), the Ki in assay [1] was 5.2 nM; in assay [3], 4.58 nM; in assay [4] it was 5.05 nM; in assay [5] it was 7.15 nM. In addition, the IC50 in assay [2] came to 230 nM.

As to `CCCCOP(=O)(c1ccc(OC)cc1)N1Cc2ccccc2CC1C(=O)NO` (configuration not stated), the Ki in assay [1] is 24 nM; in assay [3], 5.39 nM; in assay [4] it was 9.12 nM. For the same molecule, the IC50 in assay [2] came out at 810 nM.

On to `CCO[P@@](=O)(c1ccc(OC)cc1)N1Cc2ccccc2C[C@H]1C(=O)NO`, for which the Ki was > 650 nM in assay [1], 759 nM in assay [3], 349 nM in assay [4] and > 780 nM in assay [5]. Further, the IC50 in assay [2] was > 10000 nM.

Take `CCOP(=O)(c1ccc(Oc2ccc(N)cc2)cc1)N1Cc2ccccc2CC1C(=O)NO` (configuration not stated): the Ki in assay [1] was found to be 0.5 nM; in assay [3], 6.5 nM; in assay [4], 0.1 nM; in assay [5] it was 21.7 nM. The molecule also registered an IC50 in assay [2] of 1670 nM.

As for `CCO[P@](=O)(c1ccc(OC)cc1)N1Cc2ccccc2CC1C(=O)NO` (some centres not stated), the Ki in assay [1] is > 650 nM; in assay [3], > 850 nM; in assay [4], > 800 nM; in assay [5], > 780 nM. Besides, the 50% inhibitory concentration (IC50) in assay [2] was > 10000 nM.

As to `CCOP(=O)(c1ccc(N)cc1)N1Cc2ccccc2CC1C(=O)NO` (configuration not stated), the Ki in assay [1] was determined as 162 nM; in assay [3] it was 58.8 nM; in assay [4] it was 95.6 nM; in assay [5], 75.8 nM. The molecule further displayed an IC50 in assay [2] of 660 nM.

For the molecule `CCOP(=O)(c1ccc(-c2ccccc2)cc1)N1Cc2ccccc2CC1C(=O)NO` (configuration not stated), the inhibition constant Ki in assay [1] was 4.36 nM; in assay [3], 9.65 nM; in assay [4], 0.31 nM; in assay [5], 50 nM. This molecule also gave an IC50 in assay [2] of 1960 nM.
